ChEMBL document CHEMBL1121507, “Bronchodilator and antiulcer phenoxypyrimidinones” (1980)

What was measured:
[1] = test system: Cavia porcellus; assay: Evaluation of bronchodilator activity at dose 60 mg/kg perorally 1 hr prior to histamine aerosol exposure.; type: functional; settings: route oral
In short: (§1)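 Guinea pigs received drug po, dissolved in 1 N HCl or suspended in vehicle, 1 h before challenge. The challenge was 0.4% aqueous histamine nebulized at 6 psi into a closed chamber. Respiratory status was scored 0–4 (4 = unconsciousness). Percent protection compares the total score of 8 treated animals with a control group of 8 (control = 0, complete protection = 100), giving a single value.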

[2] = test system: Cavia porcellus; assay: Respiratory status of guinea pigs exposed to histamine aerosol expressed as percent protection at a dose of 30 mg/kg (po); type: functional; in short: as §1
[3] = test system: Rattus norvegicus; assay: Evaluation of antiulcer activity (% decrease in total number of lesions in cold-restraint, stressed rats) at peroral dose 10 mg/kg.; type: functional; settings: route oral
In short: (§2)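 Nonfasted female Sprague–Dawley rats (90–120 g) were immobilized supine and held at 12 °C for 3 h to induce gastric ulceration. Drug was suspended in saline with 10 g/L carboxymethylcellulose and 1 g/L Tween 80 and given po or ip 3 h before stress. Rats were then killed and stomachs removed. Readout: percent decrease in total lesion number versus controls. Active: p ≤ 0.05.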

[4] = test system: Rattus norvegicus; assay: Evaluation of antiulcer activity( percent decrease in total number of lesions in cold-restraint, stressed rats) at intraperitoneal dose at 100 mg/kg; Inactive; type: functional; in short: as §2
[5] = test system: Cavia porcellus; assay: Respiratory status of guinea pigs exposed to histamine aerosol expressed as percent protection 8 hr at a dose of 60 mg/kg (po)
[6] = test system: Cavia porcellus; assay: Respiratory status of guinea pigs exposed to histamine aerosol expressed as percent protection at a dose of 10 mg/kg (po); type: functional; in short: as §1
[7] = test system: Cavia porcellus; assay: Respiratory status of guinea pigs exposed to histamine aerosol expressed as percent protection 4 hr at a dose of 60 mg/kg (po)
[8] = test system: Cavia porcellus; assay: Respiratory status of guinea pigs exposed to histamine aerosol expressed as percent protection 2 hr at a dose of 60 mg/kg (po)
[9] = test system: Cavia porcellus; assay: Respiratory status of guinea pigs exposed to histamine aerosol expressed as percent protection at a dose of 60 mg/kg (po); type: functional; in short: as §1
[10] = test system: Cavia porcellus; assay: Respiratory status of guinea pigs exposed to histamine aerosol expressed as percent protection at a dose of 3 mg/kg (po); type: functional; in short: as §1
[11] = test system: Rattus norvegicus; assay: Evaluation of antiulcer activity( percent decrease in total number of lesions in cold-restraint, stressed rats) at intraperitoneal dose at 32 mg/kg; Inactive; type: functional; in short: as §2
[12] = test system: Rattus norvegicus; assay: Evaluation of antiulcer activity( percent decrease in total number of lesions in cold-restraint, stressed rats) at intraperitoneal dose at 100 mg/kg; Active; type: functional; in short: as §2
[13] = test system: Cavia porcellus; assay: Respiratory status of guinea pigs exposed to histamine aerosol expressed as percent protection 2 hr at a dose of 60 mg/kg (po); type: functional
In short: (§3)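 Duration study in guinea pigs: 60 mg/kg po given 2, 4 or 8 h before exposure to aerosol from 0.4% aqueous histamine nebulized at 6 psi in a closed chamber. Respiratory distress was scored 0–4. Percent protection compares the total score of 8 treated animals with 8 controls (control = 0, complete protection = 100).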

[14] = test system: Cavia porcellus; assay: Respiratory status of guinea pigs exposed to histamine aerosol expressed as percent protection 8 hr at a dose of 60 mg/kg (po); type: functional; in short: as §3
[15] = test system: Cavia porcellus; assay: Respiratory status of guinea pigs exposed to histamine aerosol expressed as percent protection 4 hr at a dose of 60 mg/kg (po); type: functional; in short: as §3
[16] = test system: Rattus norvegicus; assay: Evaluation of antiulcer activity (percent decrease in total number of lesions in cold-restraint, stressed rats) at peroral dose 10 mg/kg; Active; type: functional; settings: route oral; in short: as §2
[17] = test system: Rattus norvegicus; assay: Evaluation of antiulcer activity (percent decrease in total number of lesions in cold-restraint, stressed rats) at peroral dose 10 mg/kg; Inactive; settings: route oral
[18] = test system: Rattus norvegicus; assay: Evaluation of antiulcer activity (percent decrease in total number of lesions in cold-restraint, stressed rats) at intraperitoneal dose at 100 mg/kg; Inactive; type: functional; in short: as §2
[19] = test system: Rattus norvegicus; assay: Evaluation of antiulcer activity (percent decrease in total number of lesions in cold-restraint, stressed rats) at intraperitoneal dose at 100 mg/kg; Active; type: functional; in short: as §2
[20] = test system: Cavia porcellus; assay: Evaluation of bronchodilator activity at dose 60 mg/kg perorally 1 hr prior to histamine aerosol exposure; 20-30; type: functional; settings: route oral
In short: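 Guinea pigs got 60 mg/kg po, either dissolved in 1 N HCl or suspended in vehicle; controls got vehicle. After 1 h each was challenged with histamine aerosol: 0.4% aqueous histamine nebulized at 6 psi into a closed chamber. Respiration was scored 0–4, with 4 being unconsciousness. Percent protection came from comparing the total score of eight treated animals with a control group of eight, giving a single value.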

Oc1ncncc1Oc1ccccc1Cl
Protection [1]: 13%

Oc1ncc(Oc2ccc(Cl)cc2)cn1
Protection [2]: 71% | Protection [1]: 92% | Decrease [3]: 7% | Decrease [4]: 0% | Protection [5]: 88% | Protection [6]: 37% | Protection [7]: 94% | Protection [8]: 94% | Protection [9]: 92% | Protection [10]: 22%

Oc1ncncc1Oc1cccc(Cl)c1
Protection [1]: 13% | Decrease [11]: 18%

COc1ccc(Oc2cncnc2O)cc1
Protection [1]: 26% | Decrease [3]: 0%

Cc1cc(C)cc(Oc2cnc(O)nc2)c1
Protection [1]: 38% | Decrease [3]: 50% | Decrease [12]: 53%

Cc1ccc(Oc2cnc(O)nc2)cc1
Protection [2]: 81% | Protection [1]: 86% | Protection [13]: 86% | Decrease [4]: 0% | Protection [14]: 10% | Protection [15]: 8% | Decrease [16]: 57% | Protection [6]: 18% | Protection [9]: 86% | Protection [10]: 2%

Oc1ncc(Oc2ccc(Cl)cc2Cl)cn1
Protection [1]: 47% | Decrease [3]: 22% | Decrease [4]: 19%

Cc1ccc(Oc2cnc(O)nc2)cc1C
Protection [1]: 14% | Decrease [3]: 54% | Decrease [4]: 53%

Cc1cccc(Oc2cnc(O)nc2O)c1
Protection [1]: 7% | Decrease [3]: 0% | Decrease [12]: 67%

CSc1ccc(Oc2cnc(O)nc2)cc1
Protection [1]: 55% | Decrease [3]: 0% | Decrease [4]: 0%

Oc1ncc(Oc2ccccc2)cn1
Protection [1]: 28% | Decrease [16]: 37% | Decrease [12]: 81%

Cc1ccccc1Oc1cnc(O)nc1
Protection [1]: 6% | Decrease [3]: 0% | Decrease [4]: 25%

COc1ccc(Oc2cnc(O)nc2)cc1
Protection [1]: 45% | Decrease [3]: 0% | Decrease [4]: 0%

CCc1ccc(Oc2cnc(O)nc2)cc1
Protection [1]: 98% | Decrease [3]: 0% | Decrease [4]: 27%

CCc1cccc(Oc2cnc(O)nc2)c1
Protection [1]: 3% | Decrease [3]: 28% | Decrease [12]: 53%

Cc1cc(Oc2cnc(O)nc2)ccc1Cl
Protection [1]: 6% | Decrease [3]: 0% | Decrease [4]: 14%

Oc1ncncc1Oc1ccccc1
Protection [1]: 23% | Decrease [3]: 0%

Cc1cccc(Oc2cncnc2O)c1
Protection [1]: 28% | Decrease [3]: 0%

Oc1ncc(Oc2ccc(Br)cc2)cn1
Protection [1]: 90% | Decrease [3]: 0% | Decrease [4]: 0%

Oc1ncc(Oc2cccc(Cl)c2)cn1
Protection [1]: 22% | Decrease [3]: 22% | Decrease [4]: 0%

COc1cccc(Oc2cncnc2O)c1
Protection [1]: 7% | Decrease [3]: 0%

Oc1ncc(Sc2ccc(Cl)cc2)cn1
Protection [1]: 63%

Oc1ncc(Oc2ccccc2)c(O)n1
Protection [1]: 25% | Decrease [3]: 22%

Oc1ncncc1Oc1ccc(Cl)c(Cl)c1
Protection [1]: 45%

Oc1ncc(Sc2ccccc2)cn1
Protection [1]: 23% | Decrease [3]: 45% | Decrease [4]: 47%

Cc1ccc(Oc2cnc(O)nc2)c(C)c1
Decrease [4]: 0% | Decrease [17]: 6%

Oc1ncc(Oc2ccc(Cl)cc2)c(O)n1
Protection [1]: 50% | Decrease [3]: 35%

Cc1ccc(Oc2cnc(O)nc2O)cc1
Protection [1]: 35% | Decrease [3]: 0%

Oc1ncc(Oc2cccc(C(F)(F)F)c2)cn1
Protection [1]: 26% | Decrease [3]: 39%

CC(C)c1ccc(Oc2cnc(O)nc2)cc1
Protection [1]: 0% | Decrease [3]: 0% | Decrease [4]: 9%

Oc1ncncc1Oc1ccc(F)cc1
Protection [1]: 80% | Decrease [3]: 28%

Oc1ncc(Oc2ccc(F)cc2)cn1
Protection [1]: 66% | Decrease [3]: 0% | Decrease [4]: 0%

COc1cccc(Oc2cnc(O)nc2)c1
Protection [1]: 3% | Decrease [3]: 55% | Decrease [12]: 82%

C[S+]([O-])c1ccc(Oc2cnc(O)nc2)cc1 (configuration not stated)
Protection [1]: 10% | Decrease [3]: 50% | Decrease [4]: 0%

Oc1ncncc1Oc1ccc(Cl)cc1
Protection [1]: 92% | Decrease [18]: 0%

Cc1ccc(Oc2cncnc2O)cc1
Protection [1]: 92% | Decrease [3]: 27%

Cc1cccc(Sc2cnc(O)nc2)c1
Decrease [19]: 78% | Decrease [17]: 0%

Cc1ccc(Sc2cnc(O)nc2)cc1
Protection [1]: 26% | Decrease [3]: 18% | Decrease [12]: 64%

Cn1c(=O)c2nc[nH]c2n(C)c1=O.O [THEOPHYLLINE]
Protection [20]: 20%

Cc1cccc(Oc2cnc(=O)[nH]c2)c1 [TOLIMIDONE]
Protection [1]: 3% | Decrease [16]: 38% | Decrease [12]: 70%
